Screening results from PubChem.
The list is not random: actives were taken first. Their share in the collection is about 1.9%.
beta cell repl: inducers of beta-cell replication in MIN6 cells. MIN6 cells proliferation, ATPlite luminescence, 48 h; cells starved in 0.2% serum; 100% = growth in 10% serum. 330,000 tested, 0.29% active. proliferation, % at 10 µM;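 active = compounds whose signal lies at least 3.5 SD above the mean of all wells on their plate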
Rev-erbA mod: modulators of human Rev-erb alpha DNA binding; Rev-erbα–FITC-DNA binding, fluorescence polarization, 90 min; activity, % at 10 µM; 370,000 tested, 0.79% active;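 active = activity above about 14%, limit read from the data; passing the limit was not always enough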
UCH37 inh: human UCH37 deubiquitinating enzyme inhibition. Q9Y5K5. purified proteasome/UCH37, Ub-AMC cleavage fluorescence. inhibition, % (no concentration beside the values). 330,000 tested, 0.33% active. AID 588478;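 active = mean inhibition over replicate wells above about 20%, limit read from the data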
Target sequence (Q9Y5K5 whole entry, looked up): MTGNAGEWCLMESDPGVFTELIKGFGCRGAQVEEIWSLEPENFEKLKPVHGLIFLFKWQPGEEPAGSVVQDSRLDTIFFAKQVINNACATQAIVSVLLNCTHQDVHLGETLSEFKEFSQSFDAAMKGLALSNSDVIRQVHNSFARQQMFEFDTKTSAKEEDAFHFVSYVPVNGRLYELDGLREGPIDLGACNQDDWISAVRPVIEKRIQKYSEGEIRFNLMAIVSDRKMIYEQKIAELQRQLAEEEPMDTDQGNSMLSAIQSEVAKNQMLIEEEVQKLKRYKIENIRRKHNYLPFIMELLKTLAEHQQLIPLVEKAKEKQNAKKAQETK
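Schedule: 30 min plus 25 min, room temperature / Material: human UCH37 within purified proteasomes / Technique: AMC fluorescence intensity at 355/460 nm / Buffer or medium: pH 7.4 Tris-HCl (50 mM) with ovalbumin, ATP-MgCl2, DTT / Controls: wells without proteasome as full block, compound-free enzyme plus substrate as uninhibited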
PG9 Ab binder: small molecules binding HIV-1 gp120 antibody PG9; inhibition, % at 6.7 µM; 360,000 tested, 0.43% active; TR-FRET gp120-PG9 antibody binding; in the data active = inhibition above about 8.5%
Yeast superoxide: lowers age-related superoxide in aged yeast cells. superoxide response (% of plate mean), % at 10 µM. 330,000 tested, 0.18% active. AID 2690. S. cerevisiae aged cells, superoxide DHE fluorescence; active compounds read low;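 active = superoxide response under a set limit, about three screen SD below normal, cut at about 65% in these data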;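 note: yeast aged for seven days with compound at 30 °C before DHE staining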
Rce1 inhib: blocks yeast Ras-converting enzyme; calls only; yeast membranes, quenched prenylated peptide cleavage fluorescence; Q03530; 290,000 tested, 0.27% active;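 active = fall in fluorescence gain of 50% or more versus controls, with final raw signal at or below 3038400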
PG9 bind confirm: confirmation of small molecules binding HIV-1 gp120 antibody PG9. shares compounds with PG9 Ab binder. inhibition, % at 6.7 µM. 1,500 tested, 90% active. TR-FRET PG9 antibody binding, biochemical; in the data active = inhibition above about 9%
PGV04 counter: counter-screen for PG9 binders: binding control antibody PGV04; inhibition, % at 6.7 µM; AID 651604; 1,500 tested, 95% active; TR-FRET PGV04 antibody-gp120 binding, biochemical; shares compounds with PG9 Ab binder; in the data active = inhibition above about 9.5%
Hits are given with their value.

CC(C)c1ccc(N(C(=O)c2snc(C(N)=O)c2N)C(C(=O)NCC2CCCO2)c2ccc(N(C)C)cc2)cc1 (stereo not given) was read as beta cell repl inactive, Rev-erbA mod inactive, UCH37 inh inactive, PG9 Ab binder inactive and Rce1 inhib inactive.
Screening O=C(CNC(=O)c1cccc(F)c1)NN=Cc1ccc([N+](=O)[O-])s1 returned UCH37 inh inactive.
Screening CCOc1ccc(C2C(C(=O)c3ccc(C)o3)=C(O)C(=O)N2Cc2cccnc2)cc1 (stereo not given) returned beta cell repl inactive, Rev-erbA mod inactive, UCH37 inh inactive, PG9 Ab binder 23, Yeast superoxide inactive, Rce1 inhib inactive, PG9 bind confirm 35 and PGV04 counter 41.
For CCc1ccccc1NC(=O)CC1SC(=Nc2nccs2)N(CC)C1=O (stereo not given) the results were UCH37 inh inactive.
Screening COc1cccc2cc(C(=O)C3=C(O)C(=O)N(CCN(C)C)C3c3ccc(F)cc3)oc12 (stereo not given) returned beta cell repl inactive, Rev-erbA mod inactive, UCH37 inh inactive, PG9 Ab binder 21, Yeast superoxide inactive, Rce1 inhib inactive, PG9 bind confirm 31 and PGV04 counter 41.
For Cc1ccc(C(=O)C2=C(O)C(=O)N(c3ncccn3)C2c2ccc(Cl)cc2)o1 (stereo not given) the results were beta cell repl inactive, Rev-erbA mod inactive, UCH37 inh inactive, PG9 Ab binder 19, Yeast superoxide inactive, Rce1 inhib inactive, PG9 bind confirm 31 and PGV04 counter 39.
For CC(C)(C)c1ccc(C(=O)Nc2ccc(Cl)cc2)cc1 the results were beta cell repl inactive, Rev-erbA mod inactive, UCH37 inh inactive, PG9 Ab binder 8.6, Yeast superoxide inactive, Rce1 inhib inactive, PG9 bind confirm 16 and PGV04 counter 18.
COc1ccc(OC)c(C2C(C(=O)c3cc4ccccc4o3)=C(O)C(=O)N2c2cc(C)on2)c1 (stereo not given) was read as beta cell repl inactive, Rev-erbA mod inactive, UCH37 inh inactive, PG9 Ab binder inactive, Yeast superoxide inactive and Rce1 inhib inactive.
COc1cc(OC)cc(C(=O)Nc2sc3c(c2C(N)=O)CCC3)c1 was read as beta cell repl inactive, Rev-erbA mod inactive, UCH37 inh inactive, PG9 Ab binder 50, Yeast superoxide inactive, Rce1 inhib inactive, PG9 bind confirm 18 and PGV04 counter 31.
For Cc1ccc(S(=O)(=O)N(C)Cc2cc3cc(C)ccc3[nH]c2=O)cc1 the results were beta cell repl inactive, Rev-erbA mod inactive, UCH37 inh inactive, PG9 Ab binder 17, Yeast superoxide inactive, Rce1 inhib inactive, PG9 bind confirm 28 and PGV04 counter 44.
`CCc1cc2cc(C(=O)N3CCN(Cc4ccccc4)CC3)sc2s1` gave beta cell repl inactive, Rev-erbA mod inactive, PG9 Ab binder inactive, Yeast superoxide inactive and Rce1 inhib inactive.
Screening COC(=O)c1cc(-c2ccc(OC)c(OC)c2)c2c(=O)[nH]c(=O)n(C)c2n1 returned beta cell repl inactive, Rev-erbA mod inactive, UCH37 inh inactive, PG9 Ab binder 21, Yeast superoxide inactive, Rce1 inhib inactive, PG9 bind confirm 21 and PGV04 counter 29.
`COC(=O)c1ccc(CNC(=O)COC(=O)c2ccc(N(C)C)cc2)cc1` gave beta cell repl inactive, Rev-erbA mod inactive, UCH37 inh inactive, PG9 Ab binder 26, Yeast superoxide inactive, Rce1 inhib inactive, PG9 bind confirm 24 and PGV04 counter 39.
`CC(CC1(O)C(=O)N(Cc2ccccc2)c2ccccc21)=NO` (stereo not given) gave UCH37 inh inactive.
Screening O=C(Cc1ccccc1)NN=Cc1ccc(Br)o1 returned UCH37 inh inactive.
For COc1ccc2ccccc2c1C=NNC(=S)NCCN1CCOCC1 the results were UCH37 inh inactive.
Cc1nc(-c2ccc(Cl)cc2)sc1C1(C)CC(c2ccccc2)=NO1 (stereo not given) was read as beta cell repl inactive, Rev-erbA mod inactive, UCH37 inh inactive, PG9 Ab binder inactive and Rce1 inhib inactive.
